Measurements published in ChEMBL document CHEMBL4270599, “Synthesis of a 3'-C-ethynyl-β-d-ribofuranose purine nucleoside library: Discovery of C7-deazapurine analogs as potent antiproliferative nucleosides” (Eur J Med Chem, 2018).

How the values were obtained:
EKVX = experiment: Growth inhibition of human EKVX cells assessed as cell growth at 10^-7 M incubated for 48 hrs by sulforhodamine B assay relative to control; type: functional; conditions: read-out: Activity
LOX IMVI = experiment: Growth inhibition of human LOXIMVI cells assessed as cell growth at 10^-7 M incubated for 48 hrs by sulforhodamine B assay relative to control; type: functional; conditions: read-out: Activity
MDA-MB-435 [1] = experiment: Growth inhibition of human MDA-MB-435 cells assessed as cell growth at 10^-6 M incubated for 48 hrs by sulforhodamine B assay relative to control; type: functional; conditions: MDA-MB-435, 48 h, read-out: Activity
SF-539 [2] = experiment: Growth inhibition of human SF539 cells assessed as cell growth at 10^-6 M incubated for 48 hrs by sulforhodamine B assay relative to control; type: functional; conditions: SF-539, 48 h, read-out: Activity
Hs-578T = experiment: Growth inhibition of human Hs 578T cells assessed as cell growth at 10^-7 M incubated for 48 hrs by sulforhodamine B assay relative to control; type: functional; conditions: read-out: Activity
HOP-62 = experiment: Growth inhibition of human HOP62 cells assessed as cell growth at 10^-6 M incubated for 48 hrs by sulforhodamine B assay relative to control; type: functional; conditions: HOP-62, 48 h, read-out: Activity
OVCAR-8 [3] = experiment: Growth inhibition of human OVCAR8 cells assessed as cell growth at 10^-7 M incubated for 48 hrs by sulforhodamine B assay relative to control; type: functional; conditions: OVCAR-8, 48 h, read-out: Activity
DU-145 [4] = experiment: Growth inhibition of human DU145 cells assessed as cell growth at 10^-7 M incubated for 48 hrs by sulforhodamine B assay relative to control; type: functional; conditions: DU-145, 48 h, read-out: Activity
A549 = experiment: Growth inhibition of human A549/ATCC cells assessed as cell growth at 10^-8 M incubated for 48 hrs by sulforhodamine B assay relative to control; type: functional; conditions: A549, 48 h, read-out: Activity
SF-539 [5] = experiment: Cytotoxicity against human SF539 cells after 48 hrs by SRB assay; type: functional; conditions: SF-539, 48 h; for GI50: read-out: GI50; for CC50: read-out: LC50 (the source's name); for TGI: read-out: TGI
OVCAR-8 [6] = experiment: Cytotoxicity against human OVCAR8 cells after 48 hrs by SRB assay; type: functional; conditions: OVCAR-8, 48 h; for GI50: read-out: GI50
OVCAR-5 = experiment: Growth inhibition of human OVCAR5 cells assessed as cell growth at 10^-4 M incubated for 48 hrs by sulforhodamine B assay relative to control; type: functional; conditions: OVCAR-5, 48 h, read-out: Activity
RPMI-8226 = experiment: Growth inhibition of human RPMI8226 cells assessed as cell growth at 10^-8 M incubated for 48 hrs by sulforhodamine B assay relative to control; type: functional; conditions: RPMI-8226, 48 h, read-out: Activity
NCI-H460 = experiment: Growth inhibition of human NCI-H460 cells assessed as cell growth at 10^-7 M incubated for 48 hrs by sulforhodamine B assay relative to control; type: functional; conditions: NCI-H460, 48 h, read-out: Activity
TK-10 = experiment: Cytotoxicity against human TK10 cells after 48 hrs by SRB assay; type: functional; conditions: TK-10, 48 h; for GI50: read-out: GI50
MCF7 = experiment: Growth inhibition of human MCF7 cells assessed as cell growth at 10^-7 M incubated for 48 hrs by sulforhodamine B assay relative to control; type: functional; conditions: MCF7, 48 h, read-out: Activity
COLO 205 [7] = experiment: Growth inhibition of human COLO205 cells assessed as cell growth at 10^-5 M incubated for 48 hrs by sulforhodamine B assay relative to control; type: functional; conditions: COLO 205, 48 h, read-out: Activity
DU-145 [8] = experiment: Growth inhibition of human DU145 cells assessed as cell growth at 10^-6 M incubated for 48 hrs by sulforhodamine B assay relative to control; type: functional; conditions: DU-145, 48 h, read-out: Activity
CCRF-CEM = experiment: Antiproliferative activity against human CEM cells after 72 hrs by Coulter counter method; type: functional, cell-based
Summary of the method: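 Cell count assay in 96-well microtiter plates; (5–7.5) × 10⁴ tumor cells per well plus test compound. Cells proliferated at 37 °C in humidified CO₂-controlled atmosphere, 48 h for murine leukemia L1210, 72 h for human lymphocytic CEM and cervix carcinoma HeLa. Counted by Coulter counter; IC₅₀ is the concentration that inhibits proliferation by 50%.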

NCI-H23 = experiment: Growth inhibition of human NCI-H23 cells assessed as cell growth at 10^-7 M incubated for 48 hrs by sulforhodamine B assay relative to control; type: functional; conditions: NCI-H23, 48 h, read-out: Activity
MDA-MB-231 = experiment: Growth inhibition of human MDA-MB-231 cells assessed as cell growth at 10^-8 M incubated for 48 hrs by sulforhodamine B assay relative to control; type: functional; conditions: MDA-MB-231, 48 h, read-out: Activity
COLO 205 [9] = experiment: Growth inhibition of human COLO205 cells assessed as cell growth at 10^-7 M incubated for 48 hrs by sulforhodamine B assay relative to control; type: functional; conditions: COLO 205, 48 h, read-out: Activity
SN12C = experiment: Growth inhibition of human SN12C cells assessed as cell growth at 10^-6 M incubated for 48 hrs by sulforhodamine B assay relative to control; type: functional; conditions: read-out: Activity
UO-31 = experiment: Cytotoxicity against human UO31 cells after 48 hrs by SRB assay; type: functional; conditions: UO-31, 48 h; for GI50: read-out: GI50; for TGI: read-out: TGI
SK-MEL-28 = experiment: Growth inhibition of human SK-MEL-28 cells assessed as cell growth at 10^-7 M incubated for 48 hrs by sulforhodamine B assay relative to control; type: functional; conditions: SK-MEL-28, 48 h, read-out: Activity
NCI-H226 = experiment: Growth inhibition of human NCI-H226 cells assessed as cell growth at 10^-5 M incubated for 48 hrs by sulforhodamine B assay relative to control; type: functional; conditions: NCI-H226, 48 h, read-out: Activity
SF-268 = experiment: Growth inhibition of human SF268 cells assessed as cell growth at 10^-5 M incubated for 48 hrs by sulforhodamine B assay relative to control; type: functional; conditions: SF-268, 48 h, read-out: Activity
MDA-MB-435 [10] = experiment: Cytotoxicity against human MDA-MB-435 cells after 48 hrs by SRB assay; type: functional; conditions: MDA-MB-435, 48 h; for GI50: read-out: GI50; for TGI: read-out: TGI
MOLT-4 = experiment: Growth inhibition of human MOLT4 cells assessed as cell growth at 10^-5 M incubated for 48 hrs by sulforhodamine B assay relative to control; type: functional; conditions: MOLT-4, 48 h, read-out: Activity
BT-549 = experiment: Growth inhibition of human BT549 cells assessed as cell growth at 10^-5 M incubated for 48 hrs by sulforhodamine B assay relative to control; type: functional; conditions: BT-549, 48 h, read-out: Activity
Malme-3M = experiment: Growth inhibition of human MALME-3M cells assessed as cell growth at 10^-5 M incubated for 48 hrs by sulforhodamine B assay relative to control; type: functional; conditions: read-out: Activity
[11] = read-out: pLC50 (the source's name) (converted)
[12] = read-out: LC50 (the source's name)

| Compound | growth at 0.1 µM (EKVX) | growth at 0.1 µM (LOX IMVI) | growth at 1 µM (SF-539 [2]) | growth at 0.1 µM (Hs-578T) | growth at 1 µM (HOP-62) | growth at 0.1 µM (OVCAR-8 [3]) | growth at 0.1 µM (DU-145 [4]) | growth at 0.01 µM (A549) | GI50 (SF-539 [5]) | CC50 (SF-539 [5]) | TGI (SF-539 [5]) | GI50 (OVCAR-8 [6]) | TGI (OVCAR-8 [6]; read-out: TGI) | growth at 0.01 µM (RPMI-8226) | growth at 0.1 µM (NCI-H460) | GI50 (TK-10) | TGI (TK-10; read-out: TGI) | growth at 0.1 µM (MCF7) | growth at 1 µM (DU-145 [8]) | IC50 (CCRF-CEM) | other results |
| --- | --- | --- | --- | --- | --- | --- | --- | --- | --- | --- | --- | --- | --- | --- | --- | --- | --- | --- | --- | --- | --- |
| C#C[C@@]1(O)[C@@H](CO)O[C@@H](n2cc(I)c3c(N)ncnc32)[C@@H]1O | 69 to 75% | 27 to 46% | 23 to 35% | 73 to 84% | 33 to 61% | 32 to 35% | 50 to 57% | 90 to 92% | 304 to 471 nM | 28600 to 31300 nM | 2180 to 2980 nM | 42.3 to 49 nM | 1460 to 100000 nM | 95 to 96% | 37 to 56% | 551 to 572 nM | 5510 nM | 18 to 25% | 19 to 26% | 120 nM | growth at 1 µM (MDA-MB-435 [1]): 34 to 46%; CC50 (OVCAR-8 [6]; [11]): > 100000 nM; growth at 100 µM (OVCAR-5): 2 to 5%; CC50 (TK-10; [12]): > 100000 nM; TGI (TK-10; read-out: pTGI (converted)): 5500 nM; growth at 10 µM (COLO 205 [7]): -62%; growth at 0.1 µM (NCI-H23): 67 to 75%; growth at 0.01 µM (MDA-MB-231): 96 to 100%; growth at 0.1 µM (COLO 205 [9]): 35 to 63%; growth at 1 µM (SN12C): 16 to 25%; GI50 (UO-31): 79.1 to 103 nM; CC50 (UO-31; [12]): > 100000 nM; TGI (UO-31): 3070 to 3300 nM; growth at 0.1 µM (SK-MEL-28): 86 to 88%; growth at 10 µM (NCI-H226): 6 to 10%; growth at 10 µM (SF-268): 7%; GI50 (MDA-MB-435 [10]): 320 to 699 nM; CC50 (MDA-MB-435 [10]; [12]): > 100000 nM; TGI (MDA-MB-435 [10]): 11700 to 14000 nM |
| C#C[C@@]1(O)[C@@H](CO)O[C@@H](n2cc(Cl)c3c(N)ncnc32)[C@@H]1O | 78 to 79% | 34 to 47% | 6 to 10% | 100 to 107% | 2 to 10% | 35 to 39% | 51 to 61% | 98 to 105% | 299 to 351 nM | 21900 to 33900 nM | 1300 to 1610 nM | 10.2 to 33.6 nM | 730 to 1480 nM | 99 to 100% | 13 to 27% | 302 to 334 nM | 891 to 1720 nM | 17 to 25% | 7 to 12% | 12 nM | CC50 (OVCAR-8 [6]; [12]): > 100000 nM; CC50 (TK-10; [11]): > 100000 nM; growth at 0.1 µM (NCI-H23): 69 to 73%; growth at 10 µM (MOLT-4): 2%; growth at 0.01 µM (MDA-MB-231): 88 to 100%; growth at 0.1 µM (COLO 205 [9]): 43 to 69%; growth at 1 µM (SN12C): 5 to 11%; GI50 (UO-31): 153 to 173 nM; TGI (UO-31): 472 to 1780 nM; CC50 (UO-31; [11]): > 100000 nM; growth at 0.1 µM (SK-MEL-28): 87 to 91%; growth at 10 µM (SF-268): 2 to 7%; GI50 (MDA-MB-435 [10]): 132 to 208 nM; CC50 (MDA-MB-435 [10]; [12]): 4670 to 100000 nM; TGI (MDA-MB-435 [10]): 520 to 10200 nM |
| C#C[C@@]1(O)[C@@H](CO)O[C@@H](n2cc(Br)c3c(N)ncnc32)[C@@H]1O | 60 to 74% | 20 to 52% | 3 to 19% | 92 to 97% | 12 to 29% | 28 to 43% | 38 to 58% | 94 to 99% | 238 to 372 nM | 22000 to 30900 nM | 1140 to 2040 nM | 13.5 to 62.5 nM | 1120 nM | 95 to 101% | 9 to 27% | 411 to 481 nM | 85800 to 100000 nM | 12 to 25% | 15 to 16% | 30 nM | growth at 1 µM (MDA-MB-435 [1]): 15 to 28%; growth at 10 µM (BT-549): -44%; CC50 (OVCAR-8 [6]; [12]): > 100000 nM; TGI (OVCAR-8 [6]; read-out: pTGI (converted)): 1120 nM; CC50 (TK-10; [12]): > 100000 nM; growth at 10 µM (Malme-3M): 5 to 10%; growth at 0.1 µM (NCI-H23): 61 to 70%; growth at 0.01 µM (MDA-MB-231): 90 to 104%; growth at 0.1 µM (COLO 205 [9]): 24 to 69%; growth at 1 µM (SN12C): 7 to 13%; GI50 (UO-31): 115 to 130 nM; TGI (UO-31): 315 to 1500 nM; CC50 (UO-31; [11]): > 100000 nM; growth at 0.1 µM (SK-MEL-28): 77 to 94%; growth at 10 µM (SF-268): 7 to 11%; GI50 (MDA-MB-435 [10]): 105 to 294 nM; TGI (MDA-MB-435 [10]): 5360 to 19700 nM; CC50 (MDA-MB-435 [10]; [11]): > 100000 nM |
